Results from ChEMBL document CHEMBL1122242, “Phenylenebis(oxy)bis[2,2-dimethylpentanoic acid]s: agents that elevate high-density lipoproteins” (1983).

Experiments:
Assay type in all cases: functional
Rattus norvegicus [1] = species: Rattus norvegicus; assay: Hypolipidemic effects(liver weight) in male rats
Method in brief: (§1)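 Male rats, 10 per group, fed 7 days on chow with 10% fat (5.5% added peanut oil), 1.5% cholesterol and 0.1% cholic acid. Oral gavage on days 4-7 in 4% acacia, usually 50 mg/kg daily. Fasted overnight, killed day 8, atrial blood into EDTA. Plasma cholesterol, TG and HDL cholesterol (after MnCl2/heparin precipitation) by Autoanalyzer. % change vs controls, Student's t test.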

Rattus norvegicus [2] = assay: Hypolipidemic effects (low-density lipoprotein (LDL) cholesterol) in male rats; Compound was screening orally at 50 mg/Kg; method in brief: as §1
Rattus norvegicus [3] = species: Rattus norvegicus; assay: Hypolipidemic effects(plasma TG) in male rats; method in brief: as §1
Rattus norvegicus [4] = species: Rattus norvegicus; assay: Hypolipidemic effects(plasma cholesterol) in male rats; method in brief: as §1
Rattus norvegicus [5] = assay: Hypolipidemic effects (high-density lipoprotein (HDL) cholesterol) in male rats;Compound was screening orally at 50 mg/Kg; method in brief: as §1
Rattus norvegicus [6] = assay: Hypolipidemic effects (high-density lipoprotein (HDL) cholesterol) in male rats; Compound was screening orally at 50 mg/Kg; method in brief: as §1
Rattus norvegicus [7] = assay: Hypolipidemic effects (low-density lipoprotein (LDL) cholesterol) in male rats;Compound was screening orally at 50 mg/Kg; method in brief: as §1

Compound	Change (Rattus norvegicus [1]) [%]	Change (Rattus norvegicus [2]) [%]	Change (Rattus norvegicus [3]) [%]	Change (Rattus norvegicus [4]) [%]	Change (Rattus norvegicus [5]) [%]	Change (Rattus norvegicus [6]) [%]	Change (Rattus norvegicus [7]) [%]
CCCC(=O)c1cc(OCCCC(C)(C)C(=O)OC)ccc1OCCCC(C)(C)C(=O)OC	34	-52	0	39	1100		
CC(C)(CCCOc1ccc(S(=O)(=O)CCCC(C)(C)C(=O)O)cc1)C(=O)O	9	-20	0	0		93	
CC(C)(CCCCCOc1cccc(OCCCCCC(C)(C)C(=O)O)c1)C(=O)O	0	-27	0	-22	48		
COC(=O)C(C)(C)CCCOc1cc(OCCCC(C)(C)C(=O)OC)cc(-c2ccccc2)c1	13	-42	0	-41		0	
Cc1ccccc1-c1cc(OCCCC(C)(C)C(=O)O)ccc1OCCCC(C)(C)C(=O)O	22	-52	55	0		628	
COC(=O)C(C)(C)CCCOc1ccc(Br)c(OCCCC(C)(C)C(=O)OC)c1	5	-52	0	-47		26	
COC(=O)C(C)(C)CCCSc1ccc(Oc2ccc(SCCCC(C)(C)C(=O)OC)cc2)cc1	4		0	-29		0	-31
CC(C)(CCCOc1ccc(Oc2ccc(OCCCC(C)(C)C(=O)O)cc2)cc1)C(=O)O	0	-36	0	-35		0	
CC(C)(CCCOc1ccc(OCCCC(C)(C)C(=O)O)c(CO)c1)C(=O)O	9		18	40		319	0
CC(C)(CCOc1cccc(OCCC(C)(C)C(=O)O)c1)C(=O)O	17	-46	240	-28	383		
CC(C)(CO)CCCOc1ccc(OCCCC(C)(C)CO)c(-c2ccccc2)c1	30	-36	0	37		1105	
CC(C)(CCOc1ccc(Sc2ccc(OCCC(C)(C)C(=O)O)cc2)cc1)C(=O)O	0		-32	-25	46		
CC(C)(CCCOc1ccc(OCCCC(C)(C)C(=O)O)cc1)C(=O)O		-27	0	-45	791	44	
COC(=O)C(C)(C)CCCSc1ccc(-c2ccc(SCCCC(C)(C)C(=O)OC)cc2)cc1	14	-39	60	0		245	
CC(C)(CCOc1ccc(OCCC(C)(C)C(=O)O)c(Cl)c1)C(=O)O	13		-32	-62	348		
CC(C)(CCCOc1cc(Cl)c(OCCCC(C)(C)C(=O)O)cc1Cl)C(=O)O	41		35	-55	384		
COC(=O)C(C)(C)CCCOc1ccc(OCCCC(C)(C)C(=O)OC)c(C=O)c1	9	-20	0	0		217	
COC(=O)C(C)(C)CCCCCOc1ccccc1OCCCCCC(C)(C)C(=O)OC	11	-19	140	0		276	
Cc1cc(SCCCC(C)(C)C(=O)O)c(C)cc1OCCCC(C)(C)C(=O)O	14	-35	0	-20		220	
COC(=O)C(C)(C)CCCOc1cc(OC)c(OCCCC(C)(C)C(=O)OC)cc1OC	0		0	-33	39		
COC(=O)C(C)(C)CCCOc1ccc(OCCCC(C)(C)C(=O)OC)c(/C=N/NC(N)=O)c1	4	-33	0	-28	0		
CC(C)(CCCOc1ccc(OCCCC(C)(C)C(=O)O)c(Sc2ccccc2)c1)C(=O)O	14	-30	44	32		428	
COC(=O)C(C)(C)CCCOc1ccc(C(=O)c2ccc(OCCCC(C)(C)C(=O)OC)cc2)cc1	0	0	0	0		0	

Compound	Change (Rattus norvegicus [1]) [%]	Change (Rattus norvegicus [2]) [%]	Change (Rattus norvegicus [3]) [%]	Change (Rattus norvegicus [4]) [%]	Change (Rattus norvegicus [5]) [%]	Change (Rattus norvegicus [6]) [%]	Change (Rattus norvegicus [7]) [%]
CC(C)(CCCOc1ccc(OCCCC(C)(C)C(=O)O)c(Cc2ccccc2)c1)C(=O)O	14	-71	0	-44		389	
CC(C)(CCCOc1ccc([S+]([O-])CCCC(C)(C)C(=O)O)cc1)C(=O)O (centres undefined)	19	-31	16	-33		289	
COC(=O)C(C)(C)CCCOc1ccc(OCCCC(C)(C)C(=O)OC)c(C(C)(C)C)c1	11	-41	0	-34		171	
COC(=O)C(C)(C)CCCOc1ccc(OCCCC(C)(C)C(=O)OC)c(OC)c1	30	-31	0	-26	566		
CC(C)(CCCOc1ccc(OCCCC(C)(C)C(=O)O)c([S+]([O-])c2ccccc2)c1)C(=O)O (centres undefined)	16	-58	-21	-27		599	
COC(=O)c1cc(OCCCC(C)(C)C(=O)OC)cc(OCCCC(C)(C)C(=O)OC)c1	0	0	0	0		0	
CC(C)(CCCOc1ccc(OCCCC(C)(C)C(=O)O)c(S(=O)(=O)c2ccccc2)c1)C(=O)O	10	-53	35	-32		303	
CCC(=O)c1cc(OCCCC(C)(C)C(=O)OC)ccc1OCCCC(C)(C)C(=O)OC	40	-57	0	0	723		
COC(=O)C(C)(C)CCCSc1ccc(Cl)c(SCCCC(C)(C)C(=O)OC)c1	0	-52	0	-53		56	
CC(C)(CCCCOc1cccc(OCCCCC(C)(C)C(=O)O)c1)C(=O)O	18	-52	41	-37	317		
CCOC(=O)C(C)(C)CCCCCCOc1ccc(OCCCCCCC(C)(C)C(=O)OCC)cc1	0	-29	0	-26		0	
COC(=O)C(C)(C)CCCOc1ccc(-c2ccccc2)c(OCCCC(C)(C)C(=O)OC)c1	6	-25	0	0	40		
COC(=O)C(C)(C)CCCOc1cccc(OCCCC(C)(C)C(=O)OC)c1[N+](=O)[O-]	5	-43	0	-33		109	
CC(C)(CCOc1ccc(OCCC(C)(C)C(=O)O)cc1)C(=O)O	40		0	-33	370		
CC(C)(CCCOc1ccc(OCCCC(C)(C)C(=O)O)c(C(F)(F)F)c1)C(=O)O	39	-45	0	0		674	
COC(=O)C(C)(C)CCCOc1cccc(OCCCC(C)(C)C(=O)OC)c1C(C)=O	0		0	-38		0	-40
COC(=O)C(C)(C)CCCOc1ccc(OCCCC(C)(C)C(=O)OC)c(Br)c1	30		-39	-45	728		
CCCCCc1cc(OCCCC(C)(C)C(=O)OC)cc(OCCCC(C)(C)C(=O)OC)c1	8	-67	-32	-57		47	
CC(C)(CCCOc1ccc(OCCCC(C)(C)C(=O)O)c(C(=O)O)c1)C(=O)O	0	-17	0	0	0		
COC(=O)C(C)(C)CCCOc1ccc(C)c(OCCCC(C)(C)C(=O)OC)c1	4	-64	0	-55		38	
CC(=O)OCC(C)(C)CCCOc1ccc(OCCCC(C)(C)COC(C)=O)c(-c2ccccc2)c1	19	-36	0	0		602	
Cc1ccc(-c2cc(OCCCC(C)(C)C(=O)O)ccc2OCCCC(C)(C)C(=O)O)cc1	0		-27	-32		66	-42
